Experimental data as given in ChEMBL document CHEMBL1944608, “Design, synthesis and biological evaluation of novel 2-methylpyrimidine-4-ylamine derivatives as inhibitors of Escherichia coli pyruvate dehydrogenase complex E1” (Bioorg Med Chem, 2012).

What was measured:
[1] = Inhibition of Escherichia coli PDHC-E1 expressed in Escherichia coli TB1 using 2,6-dichlorophenolindophenol as substrate after 3 mins
Outline: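 MBP-fusion enzyme was expressed in E. coli TB1 grown in LB with 2% glucose and ampicillin at 37 °C to A600 0.6–0.8, then induced with 0.5 mM IPTG for 7 h at 25 °C. Protein was purified by MBP affinity to >95% purity and quantified by Bradford. The assay buffer was 50 mM K3PO4 pH 7.2 with 2.0 mM pyruvate substrate and 0.8 mM 2,6-DCIP. Enzyme and inhibitor were preincubated 3 min at 37 °C, and then ThDP was added to start the reaction. DCIP reduction was read at 600 nm. IC50 was obtained by fitting initial rates against varied inhibitor concentration to the Hill equation.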

Fusarium graminearum = assay: Antifungal activity against Gibberella zeae assessed as inhibition of mycelium growth at 100 ug/ml after 48 hrs; assay type: functional; conditions: read-out: GI
Outline: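 Poisoned-medium plate test: compound mixed into molten medium and poured into dishes; once set, each plate was seeded with a 5 mm mycelium disk, inverted, and held at 28 °C for 48 h. The blank control was medium without sample, and tests were run in triplicate. Mycelial diameter was measured, and inhibition was taken as I = [(C − T)/C] × 100%, with C the mean blank diameter and T the mean treated diameter.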

Rhizoctonia solani = assay: Antifungal activity against Rhizoctonia solani assessed as inhibition of mycelium growth at 100 ug/ml after 48 hrs; assay type: functional; conditions: read-out: GI
Outline: (§1)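 Poisoned-agar mycelial growth test. Compound mixed into medium and poured into dishes. Once solidified, plates were inoculated with a 5 mm mycelium disk, inverted and incubated at 28 °C for 48 h. Medium without sample served as blank. Mycelial elongation radius was measured in triplicate. Inhibition (%) = [(C − T)/C] × 100, where C and T are the mean mycelial diameters of the blank and the treated plates.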

Botrytis cinerea = assay: Antifungal activity against Botryotinia fuckeliana assessed as inhibition of mycelium growth at 100 ug/ml after 48 hrs; assay type: functional; conditions: read-out: GI; outline: as §1
Alternaria solani = assay: Antifungal activity against Alternaria solani assessed as inhibition of mycelium growth at 100 ug/ml after 48 hrs; assay type: functional; conditions: read-out: GI; outline: as §1
Alternaria alternata = assay: Antifungal activity against Alternaria alternata Keissler assessed as inhibition of mycelium growth at 100 ug/ml after 48 hrs; assay type: functional; conditions: read-out: GI; outline: as §1
[2] = Antifungal activity against Colletotrichum orbiculare assessed as inhibition of mycelium growth at 100 ug/ml after 48 hrs; assay type: functional; outline: as §1

SMILES | IC50 [1] [µM] | inhibition of growth at 100 µg/mL (Fusarium graminearum) [%] | inhibition of growth at 100 µg/mL (Rhizoctonia solani) [%] | inhibition of growth at 100 µg/mL (Botrytis cinerea) [%] | inhibition of growth at 100 µg/mL (Alternaria solani) [%] | inhibition of growth at 100 µg/mL (Alternaria alternata) [%] | growth inhibition (GI) [2] [%]
Cc1ncc(Cn2nnc(COc3ccccc3)c2I)c(N)n1 | 19.6 | 59 | 96 | 88 | 57 | 23 | 45
CC1COC(Cn2cncn2)(c2ccc(Oc3ccc(Cl)cc3)cc2Cl)O1 (configuration not stated) [DIFENOCONAZOLE] | – | 98 | 100 | 96 | 100 | 100 | 97
Cc1ncc(Cn2cc(COc3ccc([N+](=O)[O-])cc3[N+](=O)[O-])nn2)c(N)n1 | 11.3 | 48 | 0 | 54 | 0 | 0 | 42
Cc1ncc(Cn2cc(COc3ccccc3)nn2)c(N)n1 | – | 0 | 0 | 53 | 25 | 43 | 40
Cc1ncc(Cn2cc(COc3ccc([N+](=O)[O-])cc3Cl)nn2)c(N)n1 | – | 0 | 31 | 44 | 20 | 36 | 57
Cc1ncc(Cn2cc(COc3ccc(Cl)cc3)nn2)c(N)n1 | 26.4 | 51 | 23 | 73 | 44 | 52 | 50
Cc1ncc(Cn2cc(COc3ccccc3[N+](=O)[O-])nn2)c(N)n1 | 36.3 | – | – | – | – | – | –
Cc1ncc(Cn2cc(COc3ccc(Cl)cc3Cl)nn2)c(N)n1 | 18.7 | – | – | – | – | – | –
CCOC(=O)c1ccc(OCc2cn(Cc3cnc(C)nc3N)nn2)cc1 | 28.8 | – | – | – | – | – | –
Cc1ncc(Cn2cc(COc3ccc(Cl)c(C)c3)nn2)c(N)n1 | 26.2 | – | – | – | – | – | –
Cc1ncc(Cn2cc(COc3cccc(C(F)(F)F)c3)nn2)c(N)n1 | 32.7 | – | – | – | – | – | –
Cc1ccc(Cl)c(OCc2cn(Cc3cnc(C)nc3N)nn2)c1 | 29 | – | – | – | – | – | –
COc1ccc(OCc2cn(Cc3cnc(C)nc3N)nn2)cc1 | 81.6 | – | – | – | – | – | –
Cc1ncc(Cn2cc(COc3ccc(F)cc3Cl)nn2)c(N)n1 | 43.3 | – | – | – | – | – | –
COC(=O)Cc1ccc(OCc2cn(Cc3cnc(C)nc3N)nn2)cc1 | 102 | – | – | – | – | – | –
Cc1ncc(Cn2nnc(COc3ccc([N+](=O)[O-])cc3)c2I)c(N)n1 | 5.33 | 68 | 97 | 84 | 66 | 59 | 35
Cc1ncc(Cn2cc(COc3ccc(C(=O)O)cc3)nn2)c(N)n1 | – | 21 | 0 | 67 | 33 | 57 | 42
Cc1ncc(Cn2cc(COc3ccc([N+](=O)[O-])cc3)nn2)c(N)n1 | – | 0 | 24 | 37 | 24 | 33 | 43
